{"source": "ChEMBL document CHEMBL4382240", "about": "“Discovery of novel 2,5-dihydroxyterephthalamide derivatives as multifunctional agents for the treatment of Alzheimer's disease” (Bioorg Med Chem, 2018)", "key": {"[1]": {"assay": "Effective permeability of the compound in PBS/EtOH at 100 ug/ml after 18 hrs by PAMPA", "type": "ADME", "details": "read-out: Peff"}, "[2]": {"assay": "Metal chelating activity assessed as mole fraction of compound required to show 1:2 stoichiometry for compound -Cu2+ complex at 37.5 uM after 30 mins by UV spectrometry method", "in_short": "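Molar-ratio titration in methanol: compound fixed at 37.5 µM final, CuCl2 varied from 3.75 to 150 µM final. Spectra corrected by subtracting CuCl2 and compound alone. Absorbance at 274 nm plotted against mole fraction; stoichiometry taken from where the straight lines intersect.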"}, "[3]": {"organism": "Homo sapiens", "assay": "Anti-inflammatory activity in […] cells assessed as inhibition of LPS-stimulated NO release preincubated for 30 mins followed by LPS stimulation and measured after 24 hrs by Griess reagent based assay", "type": "functional, cell-based"}, "[4]": {"assay": "Metal chelating activity assessed as compound-Zn2+ complex formation at 37.5 uM after 30 mins by UV spectrometry method", "in_short": "(§1)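 Compound and metal salt (CuCl2, ZnCl2, FeSO4 or AlCl3), each 37.5 µM final in methanol, incubated 30 min at room temperature. UV-vis spectra recorded from 200 to 600 nm and compared with the compound alone.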"}, "[5]": {"assay": "Anti-inflammatory activity in […] cells assessed as inhibition of LPS-stimulated TNFalpha release at 10 uM preincubated for 30 mins followed by LPS stimulation and measured after 24 hrs by ELISA relative to control", "type": "functional", "details": "BV-2", "in_short": "(§2)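 Confluent BV-2 cells in DMEM preincubated 30 min with compound, tested over 0.5–10 µM, then stimulated with LPS (1.0 µg/mL) for 24 h. Released TNF-α measured by ELISA following kit instructions. Triplicate wells; mean ± SD of three independent experiments.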"}, "[6]": {"assay": "Metal chelating activity assessed as compound-Cu2+ complex formation at 37.5 uM after 30 mins by UV spectrometry method", "in_short": "as §1"}, "[7]": {"organism": "Homo sapiens", "assay": "Anti-inflammatory activity in […] cells assessed as inhibition of LPS-stimulated TNFalpha release preincubated for 30 mins followed by LPS stimulation and measured after 24 hrs by ELISA", "type": "functional, cell-based", "in_short": "as §2"}, "[8]": {"target": "T1, Acetylcholinesterase (Rattus norvegicus, UniProt P37136)", "T1 sequence (P37136 whole entry)": "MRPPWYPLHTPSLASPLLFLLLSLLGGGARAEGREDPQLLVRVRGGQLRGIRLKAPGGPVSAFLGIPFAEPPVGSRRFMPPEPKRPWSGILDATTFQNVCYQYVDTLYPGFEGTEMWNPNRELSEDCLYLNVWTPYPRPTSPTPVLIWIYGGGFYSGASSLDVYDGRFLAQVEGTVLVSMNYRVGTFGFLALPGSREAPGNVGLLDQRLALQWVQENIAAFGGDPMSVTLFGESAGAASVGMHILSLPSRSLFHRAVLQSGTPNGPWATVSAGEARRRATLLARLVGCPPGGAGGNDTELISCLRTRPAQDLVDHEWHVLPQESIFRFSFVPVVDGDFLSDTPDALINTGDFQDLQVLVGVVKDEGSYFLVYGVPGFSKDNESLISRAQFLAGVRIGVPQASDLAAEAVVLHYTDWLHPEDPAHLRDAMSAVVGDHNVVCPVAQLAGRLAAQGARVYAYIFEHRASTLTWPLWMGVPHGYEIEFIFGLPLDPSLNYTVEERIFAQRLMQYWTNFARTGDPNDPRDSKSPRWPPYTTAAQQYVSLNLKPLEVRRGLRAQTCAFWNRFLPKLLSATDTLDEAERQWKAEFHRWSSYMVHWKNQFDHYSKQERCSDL", "assay": "Inhibition of rat cortex AChE using acetylthiocholine iodide as substrate after 15 mins by Ellman's method"}, "[9]": {"organism": "Homo sapiens", "assay": "Anti-inflammatory activity in […] cells assessed as inhibition of LPS-stimulated TNFalpha release at 0.5 uM preincubated for 30 mins followed by LPS stimulation and measured after 24 hrs by ELISA", "type": "functional, cell-based", "in_short": "as §2"}, "[10]": {"assay": "Inhibition of Cu2+ induced human amyloid beta (1 to 42) aggregation at 25 uM after 24 hrs by Thioflavin T based fluorometric assay relative to control", "in_short": "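Aβ1-42 (25 µM) and Cu2+ (25 µM) in HEPES buffer (20 mM, pH 6.6, 150 mM NaCl), with or without compound (25 µM final), incubated 24 h at 37 °C. ThT (5 µM) in glycine-NaOH, pH 8.5, added and fluorescence read. Triplicate; three independent experiments.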"}, "[11]": {"assay": "Disaggregation of Cu2+ induced preformed fibrils of human amyloid beta (1 to 42) at 25 uM after 24 hrs by Thioflavin T based fluorometric assay relative to control", "in_short": "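Aβ1-42 (25 µM) with Cu2+ (25 µM) in HEPES buffer pre-aggregated 24 h at 37 °C. Compound (25 µM) then added for a further 24 h at 37 °C. Fibril content measured by ThT fluorescence (glycine-NaOH, pH 8.5). Triplicate; three independent experiments.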"}, "[12]": {"assay": "Metal chelating activity assessed as compound-Fe2+ complex formation at 37.5 uM after 30 mins by UV spectrometry method", "in_short": "as §1"}, "[13]": {"target": "Butyrylcholinesterase (Rattus norvegicus, UniProt Q9JKC1)", "sequence (Q9JKC1 whole entry)": "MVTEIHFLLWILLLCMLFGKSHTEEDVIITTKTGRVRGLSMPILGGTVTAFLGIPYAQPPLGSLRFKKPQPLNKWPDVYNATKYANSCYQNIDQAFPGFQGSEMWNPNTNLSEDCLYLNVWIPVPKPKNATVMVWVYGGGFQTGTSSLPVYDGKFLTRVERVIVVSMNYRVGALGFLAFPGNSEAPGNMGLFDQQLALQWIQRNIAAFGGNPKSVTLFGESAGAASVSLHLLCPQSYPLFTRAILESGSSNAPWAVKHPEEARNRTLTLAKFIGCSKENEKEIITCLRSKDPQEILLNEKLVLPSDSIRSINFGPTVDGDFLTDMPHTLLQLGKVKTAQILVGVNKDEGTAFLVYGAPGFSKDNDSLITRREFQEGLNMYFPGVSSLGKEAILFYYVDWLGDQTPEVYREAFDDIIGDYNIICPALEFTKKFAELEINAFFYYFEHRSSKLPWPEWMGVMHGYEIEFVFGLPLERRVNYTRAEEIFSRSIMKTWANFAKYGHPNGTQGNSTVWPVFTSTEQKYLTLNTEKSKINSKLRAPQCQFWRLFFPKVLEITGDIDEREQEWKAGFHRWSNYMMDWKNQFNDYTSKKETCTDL", "assay": "Inhibition of rat serum BuChE using butyrylthiocholine iodide as substrate after 15 mins by Ellman's method", "type": "ADME"}, "[14]": {"assay": "Effect on NO release in […] cells up to 10 uM after 24 hrs by Griess reagent based assay", "type": "ADME, cell-based", "in_short": "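BV-2 cells in DMEM treated with compound alone, without LPS, up to 10 µM. Nitrite in culture supernatant measured by Griess reagent (A540) against a NaNO2 standard curve. Mean ± SD of three independent experiments.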"}, "[15]": {"target": "Acetylcholinesterase (Electrophorus electricus, UniProt O42275)", "sequence (O42275 whole entry)": "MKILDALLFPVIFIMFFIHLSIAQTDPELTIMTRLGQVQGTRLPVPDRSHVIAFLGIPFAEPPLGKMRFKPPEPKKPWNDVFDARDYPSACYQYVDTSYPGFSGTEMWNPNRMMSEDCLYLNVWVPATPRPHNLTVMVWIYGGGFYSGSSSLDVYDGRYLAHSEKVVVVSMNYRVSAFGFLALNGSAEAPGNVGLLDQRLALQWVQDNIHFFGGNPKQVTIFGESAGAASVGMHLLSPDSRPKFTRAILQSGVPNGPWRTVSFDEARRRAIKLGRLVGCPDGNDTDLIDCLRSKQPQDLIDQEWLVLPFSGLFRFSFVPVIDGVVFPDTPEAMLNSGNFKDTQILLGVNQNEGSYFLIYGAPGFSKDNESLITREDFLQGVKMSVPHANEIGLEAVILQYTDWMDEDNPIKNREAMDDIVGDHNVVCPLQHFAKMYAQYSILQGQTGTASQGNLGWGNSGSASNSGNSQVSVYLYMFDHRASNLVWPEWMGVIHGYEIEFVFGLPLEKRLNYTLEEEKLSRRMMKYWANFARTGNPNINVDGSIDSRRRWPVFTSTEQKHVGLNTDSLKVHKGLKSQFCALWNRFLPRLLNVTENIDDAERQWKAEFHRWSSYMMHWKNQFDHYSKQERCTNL", "assay": "Inhibition of electric eel AChE using acetylthiocholine iodide as substrate after 15 mins by Ellman's method"}, "[16]": {"assay": "Cytotoxicity against […] cells assessed as decrease in cell viability up to 10 uM measured after 24 hrs by MTT assay", "type": "cell-based", "in_short": "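BV-2 cells grown 24 h, then treated with compound (0.5, 2.5, 10.0 µM) for 30 min, with or without LPS (1.0 µg/mL), for a further 24 h. MTT (5 mg/mL) added for 4 h, formazan dissolved in DMSO, A490 read. Viability given as percent of untreated cells. Triplicate wells; three independent experiments.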"}, "[17]": {"assay": "Anti-inflammatory activity in […] cells assessed as inhibition of LPS-stimulated TNFalpha release at 2.5 uM preincubated for 30 mins followed by LPS stimulation and measured after 24 hrs by ELISA relative to control", "type": "functional", "details": "BV-2", "in_short": "as §2"}, "[18]": {"target": "Amyloid-beta precursor protein (Homo sapiens, UniProt P05067)", "sequence (P05067 whole entry)": "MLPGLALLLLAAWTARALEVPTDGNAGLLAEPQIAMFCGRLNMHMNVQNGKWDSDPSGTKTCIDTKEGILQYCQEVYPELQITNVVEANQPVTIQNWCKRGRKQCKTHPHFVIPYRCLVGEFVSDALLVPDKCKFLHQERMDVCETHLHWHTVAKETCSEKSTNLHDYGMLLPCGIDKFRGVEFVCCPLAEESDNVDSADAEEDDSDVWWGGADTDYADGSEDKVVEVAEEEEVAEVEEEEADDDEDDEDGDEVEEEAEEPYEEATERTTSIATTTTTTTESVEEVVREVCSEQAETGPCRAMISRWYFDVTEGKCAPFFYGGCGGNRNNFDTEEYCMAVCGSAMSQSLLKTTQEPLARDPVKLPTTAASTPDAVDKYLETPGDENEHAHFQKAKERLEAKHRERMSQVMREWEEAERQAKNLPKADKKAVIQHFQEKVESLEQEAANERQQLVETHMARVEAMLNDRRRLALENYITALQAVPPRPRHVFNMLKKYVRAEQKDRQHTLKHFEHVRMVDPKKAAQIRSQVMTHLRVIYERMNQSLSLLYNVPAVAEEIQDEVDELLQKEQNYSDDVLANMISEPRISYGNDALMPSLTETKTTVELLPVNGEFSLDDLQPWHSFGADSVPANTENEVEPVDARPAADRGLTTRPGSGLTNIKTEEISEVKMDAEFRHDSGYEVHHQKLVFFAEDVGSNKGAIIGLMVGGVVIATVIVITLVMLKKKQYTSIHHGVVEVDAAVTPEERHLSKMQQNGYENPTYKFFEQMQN", "assay": "Inhibition of human amyloid beta (1 to 42) self-induced aggregation after 24 hrs by Thioflavin T based fluorometric assay", "in_short": "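Self-induced Aβ1-42 aggregation (25 µM peptide) in phosphate buffer, pH 7.4, for 24 h at 37 °C with varying compound concentrations. Aggregation read by ThT fluorescence (5 µM ThT, glycine-NaOH pH 8.5).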"}}, "note": "Active and inactive are the calls of the source. The rule behind the calls is not given here."}
{"smiles": "CCN(CCCCNC(=O)c1cc(O)c(C(=O)NCCCCN(CC)Cc2ccccc2OC)cc1O)Cc1ccccc1OC", "values": [{"measurement": "Papp at 18 h, 100 ug/ml", "setting": "[1]", "result": 4.45, "unit": "×10⁻⁶ cm/s"}, {"measurement": "Activity", "setting": "[2]", "result": 1.9, "unit": "molar ratio"}, {"measurement": "inhibition", "setting": "[3]", "result": "Dose-dependent effect"}, {"measurement": "Activity", "setting": "[4]", "result": "inactive"}, {"measurement": "inhibition at 10 µM", "setting": "[5]", "result": 55.3, "unit": "%"}, {"measurement": "Activity", "setting": "[6]", "result": "Active"}, {"measurement": "inhibition", "setting": "[7]", "result": "Dose-dependent effect"}, {"measurement": "IC50", "setting": "[8]", "result": 0.56, "unit": "µM"}, {"measurement": "inhibition", "setting": "[9]", "result": "inactive"}, {"measurement": "inhibition", "setting": "[10]", "result": 71.7, "unit": "%"}, {"measurement": "Activity", "setting": "[11]", "result": 77.2, "unit": "%"}, {"measurement": "Activity", "setting": "[12]", "result": "Active"}, {"measurement": "IC50", "setting": "[13]", "result": "> 100", "unit": "µM"}, {"measurement": "Activity", "setting": "[14]", "result": "Non-Toxic"}, {"measurement": "IC50", "setting": "[15]", "result": 5.12, "unit": "µM"}, {"measurement": "Activity", "setting": "[16]", "result": "Non-Toxic"}, {"measurement": "inhibition at 2.5 µM", "setting": "[17]", "result": 37.1, "unit": "%"}, {"measurement": "IC50", "setting": "[18]", "result": 3.05, "unit": "µM"}]}
